In ChEMBL document CHEMBL1671645, “Pharmacokinetics and absorption of posaconazole oral suspension under various gastric conditions in healthy volunteers” (Antimicrob Agents Chemother, 2009):

Columns and labels:
[1] = Half life in fasted healthy human at 400 mg administered as single dose suspension 5 mins before consumption of high fat meal; format: ADME, organism-based; conditions: in vivo
In short: (§1)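 Single oral suspension dose in healthy volunteers while fasting, 5 min before, midway through (about 10 min into a 20-min meal), or 20 min after a high-fat meal (approx 50 g fat); four-way crossover, 7–10-day washout. Plasma 0–168 h by LC-MS/MS (LLOQ 5.00 ng/ml). t1/2 = ln(2)/K; Tmax median.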

[2] = Apparent total body clearance in healthy human at 400 mg administered as single dose suspension coadministered with nutritional supplement and 10 mg metoclopramide; format: ADME, organism-based; conditions: in vivo, po
In short: (§2)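 A three-way crossover in 13 healthy subjects gave one 400 mg oral suspension dose with a nutritional supplement, either alone, with metoclopramide 10 mg orally three times daily on the day before and the day of dosing, or with a single 4 mg dose of loperamide. Plasma was taken 0–168 h for LC-MS/MS. Analysis was noncompartmental.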

[3] = Cmax in healthy human plasma at 400 mg administered as single dose suspension coadministered with nutritional supplement and 10 mg metoclopramide; format: ADME, organism-based; set-up: dose 400 mg; in short: as §2
Homo sapiens [4] = assay: Toxicity in healthy human assessed as adverse events at 200 mg QID, po administered as suspension for 7 days; format: organism-based; conditions: in vivo, 168 h
In short: (§3)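 Healthy volunteers monitored for adverse events, vital signs, clinical laboratory values and 12-lead ECG. Adverse events tabulated by body system or organ class and severity and summarized by treatment across the crossover regimens.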

[5] = Half life in healthy human at 200 mg QID, po administered as suspension for 7 days coadministered with nutritional supplement; format: ADME, organism-based; conditions: in vivo
In short: (§4)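 Healthy volunteers given oral suspension (40 mg/ml) for 7 days, fasted or with nutritional supplement (Boost); four-way crossover, 14–21-day washout, nonfat snacks ≤800 cal/day allowed. On day 7 only the morning dose was given; plasma sampled predose to 168 h after it. LC-MS/MS (LLOQ 5.00 ng/ml). t1/2 = ln(2)/K from log-linear terminal slope; Tmax as median.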

[6] = Apparent volume of distribution in fasted healthy human at 400 mg administered as single dose suspension after 20 mins after consumption of high fat meal; format: ADME, organism-based; conditions: in vivo, po
In short: (§5)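 In a crossover of 12 healthy subjects, each took a single 400 mg oral suspension dose 5 min before, midway through (about 10 min into a 20-min meal), or 20 min after a high-fat meal of about 50 g fat. Plasma was drawn 0–168 h and measured by LC-MS/MS. Parameters are noncompartmental, with AUC to the last measurable time.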

[7] = Half life in healthy human at 400 mg administered as single dose suspension coadministered with nutritional supplement; format: ADME, organism-based; conditions: in vivo
In short: (§6)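 Single oral suspension dose with nutritional supplement, alone or with metoclopramide 10 mg orally three times daily on the day before and the day of dosing; three-way crossover, 7–10-day washout. EDTA plasma predose to 168 h, LC-MS/MS (LLOQ 5.00 ng/ml). t1/2 = ln(2)/K from terminal slope; Tmax median.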

[8] = Cmax in plasma in hematopoietic stem cell transplant recipient human with GVHD; format: ADME, organism-based
[9] = Cmax in fasted healthy human plasma at 400 mg administered as single dose suspension; format: ADME, organism-based; set-up: dose 400 mg
Homo sapiens [10] = assay: Toxicity in healthy human assessed as headache at 400 mg BID, po administered as suspension for 7 days coadministered with nutritional supplement; format: organism-based; conditions: in vivo, 168 h
In short: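 Healthy volunteers (n = 12) took oral posaconazole suspension (40 mg/ml) for 7 days in a four-way randomized crossover with a 14- to 21-day washout. Subjects stayed fasted throughout, with nonfat snacks up to 800 cal/day allowed. Where given, Boost was taken with each dose. Safety covered adverse events, vital signs, clinical labs and 12-lead ECG, with AEs tabulated by body system and severity per treatment.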

Homo sapiens [11] = assay: Toxicity in healthy human assessed as adverse events at 400 mg BID, po administered as suspension for 7 days coadministered with nutritional supplement; format: organism-based; conditions: in vivo, 168 h; in short: as §3
[12] = Apparent volume of distribution in fasted healthy human at 400 mg administered as single dose suspension coadministered with acidic carbonated beverage and proton pump inhibitor; format: ADME, organism-based; conditions: in vivo, read-out: Vc/F
In short: (§7)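 This was a four-way crossover in 12 healthy subjects with 7–10 day washouts. Each took one fasting 400 mg oral suspension dose, with 12 oz ginger ale and/or esomeprazole 40 mg once each morning on days −2 to 1, with dosing on day 1. Plasma was sampled 0–168 h and measured by LC-MS/MS (LLOQ 5.00 ng/ml). Analysis was noncompartmental, with CL/F = dose/AUC_I and V/F = (CL/F)/K.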

Homo sapiens [13] = assay: Toxicity in healthy human assessed as adverse events at 400 mg administered as single dose suspension coadministered with acidic carbonated beverage and proton pump inhibitor; format: organism-based; set-up: scale not given: the % may be the effect or the level left; conditions: in vivo; in short: as §3
[14] = Half life in healthy human at 400 mg administered as single dose suspension coadministered with nutritional supplement and 4 mg loperamide as two 2 mg tablets; format: ADME, organism-based; conditions: in vivo
In short: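 Oral suspension (40 mg/ml) single dose with nutritional supplement plus loperamide 4 mg single dose, healthy volunteers, three-way crossover with 7–10-day washout. EDTA plasma drawn predose and 1–168 h postdose. LC-MS/MS assay (LLOQ 5.00 ng/ml). Noncompartmental parameters; Tmax reported as median (range).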

[15] = Apparent total body clearance in fasted healthy human at 400 mg administered as single dose suspension coadministered with acidic carbonated beverage; format: ADME, organism-based; conditions: in vivo; in short: as §7
Homo sapiens [16] = assay: Toxicity in healthy human assessed as adverse events at 400 mg administered as single dose suspension coadministered with nutritional supplement; format: organism-based; conditions: in vivo; in short: as §3
[17] = Tmax in fasted healthy human at 200 mg QID, po administered as suspension for 7 days; format: ADME, organism-based; conditions: in vivo; in short: as §4
[18] = Tmax in fasted healthy human at 400 mg administered as single dose suspension after consumption of high fat meal; format: ADME, organism-based; conditions: in vivo; in short: as §1
Homo sapiens [19] = assay: Toxicity in healthy human assessed as adverse events at 400 mg administered as single dose suspension; format: organism-based; conditions: in vivo; in short: as §3
[20] = Half life in healthy human at 400 mg administered as single dose suspension coadministered with nutritional supplement and 10 mg metoclopramide; format: ADME, organism-based; conditions: in vivo; in short: as §6
[21] = Tmax in healthy human at 400 mg administered as single dose suspension coadministered with nutritional supplement; format: ADME, organism-based; conditions: in vivo; in short: as §6
[22] = AUC in fasted healthy human at 400 mg administered as single dose suspension coadministered with acidic carbonated beverage and proton pump inhibitor; format: ADME, organism-based; conditions: plasma; in short: as §7
[23] = Cmax in fasted healthy human plasma at 400 mg administered as single dose suspension after 20 mins after consumption of high fat meal; format: ADME, organism-based; set-up: dose 400 mg; in short: as §5
Homo sapiens [24] = assay: AUC in fasted healthy human at 400 mg BID, po administered as suspension for 7 days; format: ADME, organism-based, Plasma; conditions: in vivo, 168 h
In short: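 Twelve healthy subjects took oral suspension for 7 days as 400 mg BID or 200 mg QID, either fasting or with a Boost-type nutritional supplement, in a crossover with 14–21 day washouts. Nonfat snacks of 800 cal/day or less were allowed. Plasma was sampled 0–168 h after the day-7 morning dose only and analysed by LC-MS/MS. AUC is AUC_τ, normalized to dose.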

[25] = AUC in healthy human at 400 mg administered as single dose suspension coadministered with nutritional supplement and 4 mg loperamide as two 2 mg tablets; format: ADME, organism-based; conditions: plasma; in short: as §2
[26] = Apparent total body clearance in fasted healthy human at 400 mg administered as single dose suspension coadministered with proton pump inhibitor; format: ADME, organism-based; conditions: in vivo; in short: as §7
Homo sapiens [27] = assay: Toxicity in healthy human assessed as adverse events at 200 mg QID, po administered as suspension for 7 days coadministered with nutritional supplement; format: organism-based; conditions: in vivo, 168 h; in short: as §3

CC[C@@H]([C@H](C)O)n1ncn(-c2ccc(N3CCN(c4ccc(OC[C@@H]5CO[C@@](Cn6cncn6)(c6ccc(F)cc6F)C5)cc4)CC3)cc2)c1=O [POSACONAZOLE]
half-life [1]: 23.9 h
CL/F [2]: 993 mL/min
Cmax [3]: 232 ng/mL
Activity (Homo sapiens [4]): 75%
half-life [5]: 27.8 h
Vd/F [6]: 757 L
half-life [7]: 24.3 h
Cmax [8]: 1460 ng/mL
Cmax [9]: 181 ng/mL
Activity (Homo sapiens [10]): 25%
Activity (Homo sapiens [11]): 75%
Vd/F [12]: 3920 L
Activity (Homo sapiens [13]): 25%
half-life [14]: 27.5 h
CL/F [15]: 870 mL/min
Activity (Homo sapiens [16]): 38%
Tmax [17]: 4 h
Tmax [18]: 6 h
Activity (Homo sapiens [19]): 25%
half-life [20]: 27.7 h
Tmax [21]: 5.5 h
AUC [22]: 4180 ng·h/mL
Cmax [23]: 544 ng/mL
AUC (Homo sapiens [24]): 52300 ng·h/mL
AUC [25]: 10400 ng·h/mL
CL/F [26]: 1930 mL/min
Activity (Homo sapiens [27]): 75%
